Laboratory results taken from ChEMBL document CHEMBL1777776, “Identification of 2-mercaptohexanoic acids as dual inhibitors of 5-lipoxygenase and microsomal prostaglandin E₂ synthase-1” (Bioorg Med Chem, 2011).
Activity calls are given as the source filed them. The calls are words filed in the database; no cut-off is given here.

What was measured:
[1] = target: T1, Prostaglandin G/H synthase 2 (Homo sapiens) (UniProt P35354); assay: Inhibition of human recombinant COX2 assessed as residual activity at 10 uM after 5 mins
T1 sequence (whole entry): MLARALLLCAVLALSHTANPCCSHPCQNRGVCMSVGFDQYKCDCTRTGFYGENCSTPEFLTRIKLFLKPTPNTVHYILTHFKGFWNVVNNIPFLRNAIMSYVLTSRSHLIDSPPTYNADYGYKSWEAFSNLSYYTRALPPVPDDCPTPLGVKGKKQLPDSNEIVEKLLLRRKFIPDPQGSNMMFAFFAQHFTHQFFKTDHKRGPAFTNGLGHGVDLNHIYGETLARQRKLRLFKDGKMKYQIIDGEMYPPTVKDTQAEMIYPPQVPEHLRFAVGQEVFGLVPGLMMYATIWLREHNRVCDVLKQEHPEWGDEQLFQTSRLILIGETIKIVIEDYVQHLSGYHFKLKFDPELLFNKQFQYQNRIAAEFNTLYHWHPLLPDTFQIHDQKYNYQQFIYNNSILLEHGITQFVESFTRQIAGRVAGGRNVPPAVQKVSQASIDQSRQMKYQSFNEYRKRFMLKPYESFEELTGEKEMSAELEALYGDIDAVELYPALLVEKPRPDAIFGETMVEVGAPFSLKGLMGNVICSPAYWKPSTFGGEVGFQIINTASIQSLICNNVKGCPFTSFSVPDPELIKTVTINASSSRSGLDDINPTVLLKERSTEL
Procedure, shortened: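 Ovine COX-1 (50 units) or human recombinant COX-2 (20 units) in 1 ml 100 mM Tris pH 8 with 5 mM glutathione, 5 µM haemoglobin and 100 µM EDTA. Preincubated with 10 µM compound 5 min at 4 °C, warmed 60 s at 37 °C. Started with AA (5 µM for COX-1, 2 µM for COX-2), run 5 min at 37 °C. 12-HHT extracted and analysed by HPLC. n = 3.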

[2] = target: T2, Polyunsaturated fatty acid 5-lipoxygenase (Homo sapiens) (UniProt P09917); assay: Inhibition of human recombinant 5-lipoxygenase expressed in Escherichia coli BL21 assessed as enzyme product formation measured up to 30 uM in presence of 13(S)-HpODE
T2 sequence (whole entry): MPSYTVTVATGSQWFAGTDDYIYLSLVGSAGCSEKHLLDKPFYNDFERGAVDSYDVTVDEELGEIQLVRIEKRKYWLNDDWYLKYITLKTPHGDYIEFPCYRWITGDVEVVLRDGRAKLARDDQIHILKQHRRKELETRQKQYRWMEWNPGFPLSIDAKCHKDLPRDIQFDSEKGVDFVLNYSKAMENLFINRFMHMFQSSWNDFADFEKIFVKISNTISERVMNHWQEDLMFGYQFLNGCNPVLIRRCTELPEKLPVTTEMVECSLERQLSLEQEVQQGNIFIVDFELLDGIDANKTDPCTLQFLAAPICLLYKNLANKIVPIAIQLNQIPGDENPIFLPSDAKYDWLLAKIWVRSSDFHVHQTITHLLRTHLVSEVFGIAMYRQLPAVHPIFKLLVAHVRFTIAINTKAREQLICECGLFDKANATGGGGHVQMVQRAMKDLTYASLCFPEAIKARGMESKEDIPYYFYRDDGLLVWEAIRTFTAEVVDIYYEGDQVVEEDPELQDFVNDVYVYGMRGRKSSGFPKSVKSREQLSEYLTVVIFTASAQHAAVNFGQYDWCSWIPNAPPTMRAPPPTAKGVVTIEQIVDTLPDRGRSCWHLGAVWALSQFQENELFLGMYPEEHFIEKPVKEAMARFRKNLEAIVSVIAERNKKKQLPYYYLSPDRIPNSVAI
Procedure, shortened: (§1)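 Human 5-LO expressed in E. coli BL21 (pT3-5LO), affinity-purified and used at once. 0.5 µg enzyme in 1 ml PBS/EDTA with 1 mM ATP preincubated with compound 5–10 min at 4 °C, then warmed 30 s at 37 °C. Reaction started with 2 mM CaCl₂ and AA (routinely 20 µM), with or without 1 µM 13(S)-HpODE. Run 10 min at 37 °C, stopped with ice-cold methanol, products analysed by HPLC. Washout: 10-fold dilution (10 to 1 µM).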

[3] = target: T2, Polyunsaturated fatty acid 5-lipoxygenase (Homo sapiens); assay: Inhibition of human recombinant 5-lipoxygenase expressed in Escherichia coli BL21 assessed as enzyme product formation measured after washout; procedure, shortened: as §1
[4] = target: T2, Polyunsaturated fatty acid 5-lipoxygenase (Homo sapiens); assay: Inhibition of 5-lipoxygenase in LPS/fMLP-stimulated human PMNL assessed as enzyme product formation preincubated 15 mins by ELISA analysis; conditions: in the assay text read “10 mins” for “15 mins”
Procedure, shortened: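 Human PMNL in PBS/glucose primed with 1 µg/ml LPS for 10 min at 37 °C, then 0.3 U/ml adenosine deaminase added. After another 10 min, cells given compound (0.3–10 µM) for 10 min, then stimulated with 1 µM fMLP. LTB₄ measured by ELISA.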

[5] = target: T3, Polyunsaturated fatty acid lipoxygenase ALOX15 (Homo sapiens) (UniProt P16050); assay: Inhibition of 15-lipoxygenase in A23187-stimulated human PMNL assessed as reduction of 15(S)-H(P)ETE formation up to 10 uM preincubated 15 mins by RP-HPLC analysis in presence of exogenous arachidonic acid
T3 sequence (whole entry): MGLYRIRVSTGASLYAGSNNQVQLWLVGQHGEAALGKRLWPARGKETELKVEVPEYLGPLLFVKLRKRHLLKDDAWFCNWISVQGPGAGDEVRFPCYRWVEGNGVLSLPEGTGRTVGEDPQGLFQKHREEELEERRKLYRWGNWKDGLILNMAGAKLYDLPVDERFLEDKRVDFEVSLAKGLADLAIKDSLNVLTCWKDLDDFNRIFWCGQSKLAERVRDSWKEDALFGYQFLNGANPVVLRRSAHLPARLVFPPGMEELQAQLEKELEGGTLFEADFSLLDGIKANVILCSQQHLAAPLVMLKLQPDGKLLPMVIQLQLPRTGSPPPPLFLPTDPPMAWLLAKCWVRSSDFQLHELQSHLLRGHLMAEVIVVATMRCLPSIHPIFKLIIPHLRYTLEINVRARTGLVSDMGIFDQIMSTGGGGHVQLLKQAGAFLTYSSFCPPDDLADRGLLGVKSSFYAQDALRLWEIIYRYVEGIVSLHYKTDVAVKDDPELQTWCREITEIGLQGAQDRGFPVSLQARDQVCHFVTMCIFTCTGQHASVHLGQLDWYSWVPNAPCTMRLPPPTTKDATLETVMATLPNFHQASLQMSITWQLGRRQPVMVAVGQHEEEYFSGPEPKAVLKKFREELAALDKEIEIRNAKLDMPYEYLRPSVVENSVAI
Procedure, shortened: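 Freshly isolated human PMNL (5 × 10⁶/ml PGC buffer: PBS pH 7.4, 1 mg/ml glucose, 1 mM CaCl₂) preincubated with compound 15 min at 37 °C. Stimulated with 2.5 µM A23187 plus exogenous AA for 10 min at 37 °C. Stopped with methanol, PGB₁ added as internal standard, lipoxygenase products analysed by HPLC. Mean of n = 3–5.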

[6] = target: T4, Polyunsaturated fatty acid 5-lipoxygenase (Homo sapiens, UniProt P09917); assay: Inhibition of human recombinant 5-lipoxygenase expressed in Escherichia coli BL21 assessed as enzyme product formation using arachidonic acid as substrate after 10 mins by RP-HPLC analysis; procedure, shortened: as §1
T4 sequence (P09917 whole entry): T2 sequence (whole entry)

Compound: CCCCC(Sc1ccc(OCCCOc2ccc(-c3ccccc3)cc2)cc1)C(=O)O (stereo unspecified)
- inhibition [1]: inactive
- inhibition [2]: Active
- inhibition [3]: Active
- inhibition [4]: Active
- inhibition [5]: inactive
- IC50 [6]: 3.5 µM
